Laboratory results taken from article PMC10523135 (RSC Advances, 2023).

Assays:
Type in all cases: cell-based
[1] = system: HeLa (human cervical cancer cell line); assay: CCK-8 antiproliferative assay, HeLa; conditions: 48 h, read-out: IC50 (μM) ± SD Hela
Summary of the method: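 HeLa cells were grown in RPMI 1640 with 10% FBS and 1% penicillin/streptomycin at 37 °C, 5% CO2. They were seeded at 5 × 10^4 cells per well and left 24 h. Test compound was diluted from […] DMSO stock into medium, with final DMSO below 0.1%, and exposure lasted 48 h. CCK-8 was then added for 2 h at 37 °C and absorbance read at 450 nm. IC50 came from viability data; experiments were done three times.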

[2] = system: A549 (human lung cancer cell line); assay: CCK-8 antiproliferative assay, A549; conditions: A549, 48 h, read-out: IC50 (μM) ± SD A549
[3] = system: MCF-7 (human breast cancer cell line); assay: CCK-8 antiproliferative assay, MCF-7; conditions: MCF7, 48 h, read-out: IC50 (μM) ± SD MCF-7

IC50 [1] | IC50 [2] | IC50 [3] | SMILES
1.03 ± 0.33 µM | 3.54 ± 0.25 µM |  | O=C(CCCCCCC(=O)Nc1ccccc1)NO [SAHA]
8.35 ± 0.47 µM |  | > 20 µM | CNC(=O)c1c(C)oc2cc(Oc3ncnc4cc(OC)c(OC)cc34)ccc12 [Fruquintinib]
